According to ChEMBL document CHEMBL4402564, “Synthetic Lethality in Pancreatic Cancer: Discovery of a New RAD51-BRCA2 Small Molecule Disruptor That Inhibits Homologous Recombination and Synergizes with Olaparib” (J Med Chem, 2020):
Calls of active or inactive are those of the source. The rule behind the calls is not given here.

How the values were obtained:
[1] = biological target: T1, DNA repair protein RAD51 homolog 1 (Homo sapiens) (UniProt Q06609); experiment: Inhibition of RAD51 in human BxPC3 cells assessed as reduction in homologous recombination incubated for 5 hrs by RT-PCR analysis; type: cell-based
T1 sequence (whole entry): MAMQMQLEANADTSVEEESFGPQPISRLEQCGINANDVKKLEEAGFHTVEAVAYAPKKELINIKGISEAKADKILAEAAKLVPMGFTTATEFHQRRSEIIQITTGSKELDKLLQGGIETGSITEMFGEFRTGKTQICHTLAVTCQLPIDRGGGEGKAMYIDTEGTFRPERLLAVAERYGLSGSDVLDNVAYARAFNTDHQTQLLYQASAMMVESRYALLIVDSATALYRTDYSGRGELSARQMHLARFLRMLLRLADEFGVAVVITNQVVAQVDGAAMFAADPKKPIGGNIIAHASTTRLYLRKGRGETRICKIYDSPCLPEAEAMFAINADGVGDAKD
Procedure, shortened: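 Commercial two-plasmid recombination assay in BxPC-3 cells, with compound applied at different doses for 5 h simultaneously with plasmid transfection. Tested up to 40 μM, limited by solubility. Dose giving 50% HR inhibition estimated by polynomial regression.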

[2] = system: BXPC-3; experiment: Antiproliferative activity against human BxPC3 cells at 15 uM after 72 hrs in presence of olaparib by CellTiter-Glo luminescent cell viability assay; type: functional, cell-based
Procedure, shortened: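 BxPC-3 cells grown in RPMI 1640 with 10% FBS, penicillin/streptomycin and 2 mM glutamine. Disruptor given alone or with 10 μM olaparib in medium containing 0.6% DMSO, with the same DMSO in controls. Viability read at 72 h, measured alongside cell death.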

[3] = system: CAPAN-1; experiment: Synergistic antiproliferative activity against BRCA2 defective human Capan1 cells at 20 uM after 72 hrs in presence of 10 uM olaparib by CellTiter-Glo luminescent cell viability assay; type: functional, cell-based
Procedure, shortened: (§1)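 HK-2 cells are non-neoplastic immortalized human kidney cells grown in DMEM:F12 with 40 ng/mL dexamethasone. Capan-1 cells are BRCA2-defective and grown in RPMI 1640 with 10% FBS and 2 mM glutamine. Both exposed to disruptor with olaparib in 0.6% DMSO medium for an antiproliferative read-out. Drug interaction assessed by two-way ANOVA and combination index (CI <0.8 synergism, 0.8–1.2 additive).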

[4] = system: BXPC-3; experiment: Synergistic antiproliferative activity against human BxPC3 cells at 20 uM after 72 hrs in presence of 10 uM olaparib by CellTiter-Glo luminescent cell viability assay; type: functional, cell-based
Procedure, shortened: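 BxPC-3 viability data from 72 h exposure to disruptor with 10 μM olaparib (0.6% DMSO medium) used to compute a combination index. CI <0.8 taken as synergism and 0.8–1.2 as additive. CI at each dose tested for difference from 0.8.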

[5] = system: BXPC-3; experiment: Induction of DNA damage in human BxPC3 cells assessed as micronuclei formation at 20 uM after 72 hrs by DAPI-staining based fluorescence microscopic analysis; type: functional, cell-based
Procedure, shortened: (§2)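 BxPC-3 cultures treated 72 h with 20 μM disruptor, alone or with 10 μM olaparib, in 0.6% DMSO medium. Micronuclei outside the main nucleus visualized by DNA staining under the microscope. Percentage of micronucleated cells scored.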

[6] = system: HK-2; experiment: Cytotoxicity against human HK2 cells at 20 uM after 72 hrs in presence of 10 uM olaparib by CellTiter-Glo luminescent cell viability assay; type: cell-based; conditions: hk-2, 72 h; procedure, shortened: as §1
[7] = system: BXPC-3; experiment: Induction of apoptosis in human BxPC3 cells assessed as increase in fluorescence at 20 uM after 72 hrs in presence of olaparib by DAPI/PI staining based fluorescence microscopic analysis; type: functional, cell-based
Procedure, shortened: (§3)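 BxPC-3 cells treated 72 h with disruptor alone or with olaparib, then stained with mixed DAPI (cell-permeable, nuclear condensation) and propidium iodide (membrane integrity loss). Nuclear morphology and dye uptake examined by fluorescence microscopy.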

[8] = system: BXPC-3; experiment: Antiproliferative activity against human BxPC3 cells assessed as increase in cell death at 10 to 15 uM after 72 hrs in presence of olaparib by CellTox Green assay; type: functional, cell-based
Procedure, shortened: (§4)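 BxPC-3 cells in RPMI 1640 with 10% FBS and 2 mM glutamine. Exposed 72 h to disruptor alone or with 10 μM olaparib, in medium containing 0.6% DMSO. Cell death measured in parallel with viability. Disruptor-only and combination cultures compared statistically.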

[9] = biological target: T1, DNA repair protein RAD51 homolog 1 (Homo sapiens); experiment: Inhibition of RAD51 in human BxPC3 cells assessed as increase in gamma-H2AX labelling at 20 uM after 48 hrs in presence of 10 uM olaparib by immunofluorescence microscopic analysis; type: cell-based
Procedure, shortened: (§5)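 Cells exposed 48 h to 20 μM disruptor alone or with 10 μM olaparib, in medium with 0.6% DMSO. Nuclear γ-H2AX foci visualized by immunofluorescence and percentage of labeled nuclei scored. BxPC-3 (functional BRCA2) and Capan-1 (BRCA2-defective) cultures in RPMI 1640 with 10% FBS.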

[10] = biological target: T1, DNA repair protein RAD51 homolog 1 (Homo sapiens); experiment: Inhibition of RAD51 in human BxPC3 cells assessed as reduction in cisplatin-induced RAD51 foci formation at 20 uM preincubated for 1 hr in presence of cisplatin and followed by compound wash out and further incubated with fresh medium containing compounds for 4 hrs by DAPI-staining based immunofluorescence analysis; type: cell-based
Procedure, shortened: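 DNA damage induced in BxPC-3 by 1 h exposure to 50 μM cisplatin, with or without 20 μM disruptor. RAD51 nuclear foci immunostained and percentage of RAD51-labeled nuclei counted.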

[11] = system: BXPC-3; experiment: Induction of apoptosis in human BxPC3 cells assessed as increase in fluorescence at 20 uM after 72 hrs by DAPI/PI staining based fluorescence microscopic analysis; type: functional, cell-based; procedure, shortened: as §3
[12] = system: BXPC-3; experiment: Antiproliferative activity against human BxPC3 cells assessed as increase in cell death at 20 uM after 72 hrs in presence of olaparib by CellTox Green assay; type: functional, cell-based; procedure, shortened: as §4
[13] = system: BXPC-3; experiment: Induction of DNA damage in human BxPC3 cells assessed as micronuclei formation at 20 uM after 72 hrs in presence of olaparib by DAPI-staining based fluorescence microscopic analysis; type: functional, cell-based; procedure, shortened: as §2
[14] = biological target: T1, DNA repair protein RAD51 homolog 1 (Homo sapiens); experiment: Inhibition of RAD51 in BRCA2 defective human Capan1 cells assessed as increase in gamma-H2AX labelling at 20 uM after 48 hrs in presence of olaparib by immunofluorescence microscopic analysis; procedure, shortened: as §5

inhibition [1]: Dose-dependent effect
inhibition [9]: Active
inhibition [10]: Active
inhibition [14]: inactive
SMILES: CCC(=O)N1N=C(c2c(-c3ccccc3)c3cc(Cl)ccc3[nH]c2=O)CC1c1ccc(OC)cc1 (racemic)
Activity [2]: Active
Activity [3]: Active
Activity [4]: Active
Activity [5]: Active
Activity [6]: Non-Toxic
Activity [7]: Active
Activity [8]: inactive
Activity [11]: Active
Activity [12]: Active
Activity [13]: Active
